Screening results: PubChem, Broad Institute
IDH1 R132H inh: inhibitors of human IDH1 R132H. O75874. inhibition, % at 10 µM. 70,000 compounds, 0.18% hits. IDH1 R132H reductase, diaphorase/resazurin fluorescence, 60 min; in the data active = inhibition above about 34%; inconclusive = no clear call, values can overlap the other calls; inactive = below about 11%
KDM4C inh: KDM4C (human) demethylase inhibition; GST-KDM4C 2-372, H3K9me3 peptide, LANCE TR-FRET; 96,000 compounds, 0.15% hits; inhibition, % at 12.5 µM; AID 720574; Q9H3R0;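 active = mean replicate inhibition above about 25%, with at least 55% of replicates also reaching it, limit read from the data, passing the limit was not always enough; inconclusive = only one of those two conditions met; inactive = neither condition met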
Target sequence (Q9H3R0 2-372 limits assumed): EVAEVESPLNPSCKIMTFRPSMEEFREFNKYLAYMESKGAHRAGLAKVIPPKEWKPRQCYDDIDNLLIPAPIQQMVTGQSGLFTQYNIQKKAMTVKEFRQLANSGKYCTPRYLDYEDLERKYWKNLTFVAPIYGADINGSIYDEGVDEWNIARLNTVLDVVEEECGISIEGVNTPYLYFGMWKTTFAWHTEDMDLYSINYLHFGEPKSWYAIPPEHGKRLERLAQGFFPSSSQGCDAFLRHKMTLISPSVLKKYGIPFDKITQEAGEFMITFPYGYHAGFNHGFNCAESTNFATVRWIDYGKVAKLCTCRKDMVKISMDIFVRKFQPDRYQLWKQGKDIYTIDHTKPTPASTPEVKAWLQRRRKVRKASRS
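Material: GST-tagged GASC-1 (JMJD2C) catalytic fragment, aa 2-372 / Quantity: enzyme final amount 10 nM / Medium: HEPES buffer, pH 7.5, plus ascorbate / Doses: one test concentration per compound / Incubation: 30 min reaction, 60 min detection, RT / Measured by: LANCE TR-FRET / Read-out: inhibition from TR-FRET ratio decrease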
T cruzi growth-1: blocks T. cruzi growth in NIH3T3 culture. T. cruzi beta-gal in NIH3T3, GalScreen luminescence, 90 h. inhibition, % at 8.34 µM. 77,000 compounds, 5.9% hits;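 active = mean inhibition above about 93%, with at least 55% of replicates each passing it, limit read from the data, passing the limit was not always enough; inconclusive = only one of those two conditions holds; inactive = neither condition holds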
T cruzi growth-2: Trypanosoma cruzi proliferation inhibition. shares compounds with T cruzi growth-1. T. cruzi beta-gal in NIH3T3, GalScreen luminescence, 90 h. inhibition, % at 8.35 µM. 5,600 compounds, 72% hits. AID 651739;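 active = mean replicate inhibition above about 95% and at least 55% of replicates individually reaching it, limit read from the data; inconclusive = only one of the two criteria is met; inactive = neither criterion is met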
T cruzi growth-3: Trypanosoma cruzi proliferation inhibition; shares compounds with T cruzi growth-1; T. cruzi beta-gal in NIH3T3, GalScreen luminescence, 90 h; inhibition, % at 2.09 µM; 5,600 compounds, 21% hits;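 active = mean inhibition above about 95%, with at least 55% of replicates also reaching it, limit read from the data; inconclusive = meets just one of the two conditions; inactive = meets neither condition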
NIH3T3 tox: cytotoxicity in mouse NIH/3T3 fibroblasts; shares compounds with T cruzi growth-1; NIH/3T3 viability, CellTiter-Glo ATP luminescence, 90 h; cytotoxicity (signal decrease), % at 8.35 µM; 5,600 compounds, 14% hits; AID 651742;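 active = mean signal decrease across replicates above about 35% based on untreated-well scatter, with enough replicates individually passing, limit read from the data; inconclusive = no rule stated though some were filed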
3T3 cytotox 2: NIH/3T3 (mouse) viability loss; shares compounds with T cruzi growth-1; inhibition, % at 24.9 µM; NIH/3T3 viability, CellTiter-Glo ATP luminescence, 90 h; 5,600 compounds, 56% hits;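 active = mean loss of cell viability signal at or above a set limit, and enough replicates individually reaching it; inconclusive = meets only the mean limit or only the replicate share; inactive = meets neither condition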
Large screens that a line does not name were inactive (follow-up assays come after a bar, where shown). Shown is part of a subset that was picked to be rich in hits.

C[C@@H]1CCCCO[C@H](CN(C)C(=O)Nc2cccc3ccccc23)[C@H](C)CN([C@H](C)CO)C(=O)c2cc(N(C)C)ccc2O1	T cruzi growth-1 99 | T cruzi growth-2 96 | T cruzi growth-3 inactive | NIH3T3 tox inactive | 3T3 cytotox 2 inactive
O=S(=O)(c1ccccc1)N1[C@@H](CO)[C@@H]2c3ccccc3NC[C@@H]21	none (no result: IDH1 R132H inh)
C/C=C/c1ccc2c(c1)O[C@@H](CN(C)C(=O)c1ccncc1)[C@H](C)CN([C@H](C)CO)S2(=O)=O	none
CC(=O)N(C)C[C@@H]1Oc2ncc(-c3ccc(C#N)cc3)cc2C(=O)N([C@H](C)CO)C[C@H]1C	none
CCNC(=O)[C@H]1[C@H](CO)[C@H]2Cn3c(ccc(-c4ccccc4)c3=O)[C@@H]1N2Cc1ccccc1	none (no result: IDH1 R132H inh)
COc1ccccc1-c1cnc2c(c1)C(=O)N([C@@H](C)CO)C[C@@H](C)[C@@H](CN(C)C(C)=O)O2	none (no result: IDH1 R132H inh)
O=S(=O)(c1ccccc1)N1CCCCN2[C@H](CO)[C@H](c3ccc(C#Cc4ccccc4)cc3)[C@@H]2C1	none (no result: IDH1 R132H inh)
Cc1noc(C)c1NC(=O)N(C)C[C@H]1Oc2ccc(NC(=O)C3CCCCC3)cc2C(=O)N([C@H](C)CO)C[C@H]1C	none
O=C(Nc1ccc(C(F)(F)F)cc1)Nc1ccc2c(c1)[C@H]1C[C@H](CC(=O)N3CCc4ccccc4C3)O[C@H](CO)[C@H]1O2	T cruzi growth-1 inconclusive | T cruzi growth-2 inactive | T cruzi growth-3 109.8 | NIH3T3 tox 54.5 | 3T3 cytotox 2 105.9
C[C@H]1CN([C@@H](C)CO)C(=O)Cc2cc(NC(=O)Cc3cn(C)c4ccccc34)ccc2O[C@H]1CN(C)Cc1ccc(C(=O)Nc2ccccc2N)cc1	T cruzi growth-1 101.7 (no result: IDH1 R132H inh) | T cruzi growth-2 96.2 | T cruzi growth-3 inactive | NIH3T3 tox inactive | 3T3 cytotox 2 63.4
COc1cccc(C#Cc2cnc3c(c2)C(=O)N([C@H](C)CO)C[C@H](C)[C@@H](CN(C)C(=O)C2CCCCC2)O3)c1	T cruzi growth-1 101.1 (no result: IDH1 R132H inh) | T cruzi growth-2 109.9 | T cruzi growth-3 inactive | NIH3T3 tox inactive | 3T3 cytotox 2 102.7
N#C[C@@H]1[C@@H](c2ccc(C#CC3CCCC3)cc2)[C@H](CO)N1C(=O)Nc1ccc(F)cc1	none (no result: IDH1 R132H inh)
O=C(Nc1cccc(F)c1)N1CCCCN2[C@@H](CO)[C@@H](c3ccc(C#Cc4cccnc4)cc3)[C@@H]2C1	T cruzi growth-1 100 (no result: IDH1 R132H inh) | T cruzi growth-2 106 | T cruzi growth-3 100 | NIH3T3 tox 59 | 3T3 cytotox 2 103
C[C@@H]1CCCCO[C@H](CN(C)C(=O)NC2CCCCC2)[C@@H](C)CN([C@H](C)CO)C(=O)c2cc(NC(=O)Nc3cccc4ccccc34)ccc2O1	T cruzi growth-1 104 | T cruzi growth-2 109 | T cruzi growth-3 inactive | NIH3T3 tox inactive | 3T3 cytotox 2 inactive
COc1ccccc1NC(=O)N1CC[C@@H]2[C@H]1c1cc(-c3ccc(F)cc3)ccc1N(C)[C@H]2CO	none (no result: IDH1 R132H inh)
C[C@@H]1CCCCO[C@@H](CN(C)C(=O)c2ccccc2)[C@H](C)CN([C@@H](C)CO)C(=O)c2cc(NC(=O)Nc3ccc(C(F)(F)F)cc3)ccc2O1	T cruzi growth-1 102 | T cruzi growth-2 105 | T cruzi growth-3 108 | NIH3T3 tox inactive | 3T3 cytotox 2 inactive
O=S(=O)(c1ccccc1F)N1CCCCN2[C@H](CO)[C@H](c3ccc(-c4cccnc4)cc3)[C@@H]2C1	none (no result: IDH1 R132H inh)
C[C@@H]1CCCCO[C@@H](CN(C)Cc2ccc(Cl)c(Cl)c2)[C@@H](C)CN([C@H](C)CO)C(=O)c2cc(NC(=O)Nc3ccc(F)cc3)ccc2O1	T cruzi growth-1 109.0 (no result: IDH1 R132H inh) | T cruzi growth-2 101.1 | T cruzi growth-3 108.5 | NIH3T3 tox inactive | 3T3 cytotox 2 inactive
CC(C)C#Cc1ccc([C@@H]2[C@@H](CO)N3CCCCN(C(=O)NC(C)C)C[C@H]23)cc1	none (no result: IDH1 R132H inh)
C[C@H]1CN([C@@H](C)CO)C(=O)Cc2cc(NC(=O)CCN3CCOCC3)ccc2O[C@@H]1CN(C)S(=O)(=O)c1cn(C)cn1	none
